Data reported in ChEMBL document CHEMBL1759935, “Pharmacokinetic optimisation of novel indole-2-carboxamide cannabinoid CB1 antagonists” (Bioorg Med Chem Lett, 2011).

Key:
[1] = Intrinsic clearance in human liver microsomes in presence of NADPH; assay type: ADME, Microsome
Method in brief: (§1)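 Pooled human microsomes (gut or liver) at 0.5 mg protein/mL with 1 mM NADPH, pH 7.4 (P450 pathway). Compound loss followed by LC–MS/MS in duplicate time-course incubations; intrinsic clearance given per mg protein.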

[2] = Intrinsic clearance in rat gut microsomes in presence of UGT; assay type: ADME, Microsome
Method in brief: (§2)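 UGT pathway: compound loss in duplicate time-course incubations of liver (prepared in-house) or small intestinal microsomes at 0.5 mg protein/mL, with 2 mM UDPGA, alamethicin and 1 mM MgCl₂ at pH 7.1. Detection by LC–MS/MS; CL_int expressed per mg microsomal protein.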

[3] = species: Canis familiaris; assay: Clearance in dog; assay type: ADME, organism-based, Canis lupus familiaris; conditions: in vivo
[4] = Intrinsic clearance in rat gut microsomes in presence of NADPH; assay type: ADME, Microsome
Method in brief: (§3)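 P450 pathway: compound depletion in duplicate time-course incubations of microsomes at 0.5 mg protein/mL with 1 mM NADPH, pH 7.4. Liver microsomes prepared in-house; small intestinal microsomes purchased. Loss measured by LC–MS/MS; CL_int expressed per mg microsomal protein.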

[5] = Intrinsic clearance in human gut microsomes in presence of UGT; assay type: ADME, Microsome
Method in brief: (§4)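 UGT pathway: human gut or liver microsomes at 0.5 mg protein/mL with 2 mM UDPGA, alamethicin and 1 mM MgCl2, pH 7.1. Compound depletion measured by LC–MS/MS in duplicate time-course incubations; intrinsic clearance expressed per mg protein.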

[6] = species: Mus musculus; assay: Clearance in mouse; assay type: ADME, organism-based; conditions: in vivo
[7] = Intrinsic clearance in dog liver microsomes in presence of NADPH; assay type: ADME, Canis lupus familiaris, Microsome; method in brief: as §3
[8] = Intrinsic clearance in mouse gut microsomes in presence of UGT; assay type: ADME, Microsome; method in brief: as §2
[9] = Intrinsic clearance in dog gut microsomes in presence of NADPH; assay type: ADME, Canis lupus familiaris, Microsome; method in brief: as §3
[10] = Intrinsic clearance in mouse liver microsomes in presence of NADPH; assay type: ADME, Microsome; method in brief: as §3
[11] = Intrinsic clearance in human gut microsomes in presence of NADPH; assay type: ADME, Microsome; method in brief: as §1
[12] = Bioavailability in dog; assay type: ADME, organism-based, Canis lupus familiaris; conditions: in vivo
[13] = Intrinsic clearance in rat liver microsomes in presence of UGT; assay type: ADME, Microsome; method in brief: as §2
[14] = species: Rattus norvegicus; assay: Clearance in rat; assay type: ADME, organism-based; conditions: in vivo
[15] = Bioavailability in rat; assay type: ADME, organism-based; conditions: in vivo
[16] = Intrinsic clearance in dog gut microsomes in presence of UGT; assay type: ADME, Canis lupus familiaris, Microsome; method in brief: as §2
[17] = Intrinsic clearance in mouse gut microsomes in presence of NADPH; assay type: ADME, Microsome; method in brief: as §3
[18] = Intrinsic clearance in human liver microsomes in presence of UGT; assay type: ADME, Microsome; method in brief: as §4
[19] = species: Homo sapiens; assay: Clearance in human; assay type: ADME, organism-based; conditions: in vivo
[20] = Bioavailability in mouse; assay type: ADME, organism-based; conditions: in vivo
[21] = Intrinsic clearance in rat liver microsomes in presence of NADPH; assay type: ADME, Microsome; method in brief: as §3
[22] = Intrinsic clearance in mouse liver microsomes in presence of UGT; assay type: ADME, Microsome; method in brief: as §2
[23] = clinical; conditions: human, in vivo
[24] = Intrinsic clearance in dog liver microsomes in presence of UGT; assay type: ADME, Canis lupus familiaris, Microsome; method in brief: as §2

O=C(c1ccc(OCCN2CCCCC2)cc1)c1c(-c2ccc(O)cc2)sc2cc(O)ccc12 [RALOXIFENE]
microsomal CLint [1]: 79 µL/min/mg | microsomal CLint [2]: 5 µL/min/mg | clearance [3]: 40 mL/min/kg | microsomal CLint [4]: < 6 µL/min/mg | microsomal CLint [5]: 346 µL/min/mg | clearance [6]: 108 mL/min/kg | microsomal CLint [7]: 178 µL/min/mg | microsomal CLint [8]: 34 µL/min/mg | microsomal CLint [9]: < 6 µL/min/mg | microsomal CLint [10]: 66 µL/min/mg | microsomal CLint [11]: < 6 µL/min/mg | bioavailability [12]: 5% | microsomal CLint [13]: 11 µL/min/mg | clearance [14]: 58 mL/min/kg | bioavailability [15]: 4% | microsomal CLint [16]: 22 µL/min/mg | microsomal CLint [17]: < 6 µL/min/mg | microsomal CLint [18]: 24 µL/min/mg | clearance [19]: 21 mL/min/kg | bioavailability [20]: 10% | microsomal CLint [21]: 79 µL/min/mg | microsomal CLint [22]: < 6 µL/min/mg | bioavailability [23]: 2% | microsomal CLint [24]: 26 µL/min/mg
